Experimental findings from article PMC6978834 (ACS Central Science, 2019) are described below.

The subject of one assay is P. falciparum NF54. The format is cell-based. The following applies: Plasmodium falciparum, NF54, read-out: IC50 P. falciparum proliferation. The method, boiled down:
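Asynchronous asexual P. falciparum NF54 cultures grown by a standard protocol. Proliferation IC50 determined with DHA as positive and DMSO as negative control. Values are mean IC50 ± SD of at least two independent experiments run in triplicate.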

Assay [1] relates to P. falciparum NF54 synchronized asexual parasites. Nature of the assay: Stage-specificity during the asexual cell cycle. The format is cell-based, Plasmodium falciparum. The following applies: 6 h; data not shown. In short, it runs like this:
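NF54 synchronized to 0–3 hpi by gelatin flotation, then 5% D-sorbitol 3 h later. Plated at 2% hematocrit, 0.5% starting parasitemia. 6 h exposure at 1×, 3× or 10× IC50 starting at 0, 6, 12, 18, 24, 30, 36 or 42 hpi, then cells washed in RPMI and recultured. Giemsa-smear parasitemia at 72 h post-synchronization; survival relative to DMSO. Three independent experiments, one well each; unpaired t test versus DMSO.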

With `C[C@H]1[C@@H](O)O[C@@H]2O[C@@]3(C)CC[C@H]4[C@H](C)CC[C@@H]1[C@@]24OO3` [dihydroartemisinin (DHA), dihydroartemisinin], the IC50 with P. falciparum NF54 stood at 5 ± 1 nM. As to `Clc1ccc2c(N3CCN(CCCN4CCN(c5ccnc6cc(Cl)ccc56)CC4)CC3)ccnc2c1` [piperaquine], the “activity on the ring stages” value in assay [1] is recorded as “not active”.
